The results in this text go back to PubChem BioAssay.

Activity calls are given as the source filed them.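 Rule for the calls, unless noted: active = viability at or under a set limit in both replicates, limit being median viability minus 3 SD (cut at about 48% in these data, passing the limit was not always enough); inconclusive = at or under the limit in just one replicate; inactive = at or above the limit in both replicates.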

Experiment [1] is described as follows: Her2 expression decrease, cell viability multiplex – SKBR3 breast tumor cells, AlphaScreen, ATP viability, primary screen (AID 461;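 active = Her2 level under about 52% in both replicate screens, with viability over 70% of control, limit read from the data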;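 for Her2 level: lower value means less Her2 protein in the cells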;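 for viability: percent of carrier control wells set as 100% viability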). The following applies: SKBR3 Her2 protein level, 18-24 h, measured here: SKBR3 viability, ATP luminescence, at 10 µM. (In general: In Alpha technology, singlet oxygen from a donor bead excites a nearby acceptor bead.)
The target of experiment [2] is Receptor tyrosine-protein kinase erbB-2 (Homo sapiens) (UniProt P04626). The experiment is described as above. As to conditions: 18-24 h, at 10 µM, stronger effect = lower value.
Experiment [3] can be described thus: reduced viability of SK-BR-3 breast cancer cells – cell-based, 24 h, human, pilot screen (AID 572;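 active = viability at or below 10% of carrier control in both of two separate runs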;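 note: compound exposure lasted between 18 and 24 h rather than exactly 24 h; 100% = carrier-treated control wells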). The following applies: SK-BR-3 viability, CellTiter-Glo luminescence, at 10 µM, stronger effect = lower value. A general note: In ATP-based viability assays light output follows the ATP content of the culture.
Experiment [4] can be described thus: HUVEC growth inhibition – cell-based, human, primary screen (AID 575;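 active = viability at or below 30% in both replicate assays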;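 note: 100% = median of untreated cell wells with 0.1% DMSO on each plate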). As to conditions: HUVEC proliferation, CellTiter-Glo luminescence, 72 h; at 10 µM; stronger effect = lower value. The gist of the method: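 Assay system: primary human umbilical vein endothelial cells / Buffer or medium: endothelial basal medium with 2% FBS plus growth supplements / Compound dosing: one dose, 10 µM final, 0.1% DMSO / Timing: 72 h treatment at 37 °C / Signal: CTG luminescence / Benchmarks: 32 DMSO-only cell-control wells (high), 32 MePR drug-control wells (low) per plate / Plate: collagen-coated 384-well format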

Experiment [5] can be described thus: H69AR cell proliferation blockers – human, duplicate replicates, primary screen (AID 580).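 Note: 100% = mean luminescence of untreated wells and 0% = no signal.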 The following applies: H69AR lung tumor cells viability, ATP luminescence, 72 h; at 10 µM; stronger effect = lower value.
Experiment [6] is described as follows: MRP1 drug-resistance reversers in H69AR cells – cell-based, doxorubicin co-treatment, pilot screen (AID 601;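 active = viability loss from added drug above about 55%, and viability with drug at most 40%, in both replicates, limit read from the data, passing the limit was not always enough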). As to conditions: CellTiter-Glo, 72 h, at 10 µM; for differential viability (reversal): stronger effect = higher value.
Experiment [7] in a line: yeast transport mutant growth inhibition pilot in 384-well plates, post-Golgi transport modulator project (AID 636; in the data active = inhibition above about 31%). The following applies: absorbance 615 nm, about 18 h, stronger effect = higher value.
A short description of experiment [8]: growth suppression of yeast trafficking mutant, preliminary HTS, modulators of trafficking downstream of Golgi apparatus project, 1536-format plate, OD 615 nm (AID 637; in the data active = inhibition above about 30%). As to conditions: yeast transport mutant growth, absorbance 615 nm, 18 h; stronger effect = higher value.
Where [9] appears, read: H69AR cells + 2 uM doxorubicin, measured here: viability with 2 uM doxorubicin, stronger effect = lower value.
The mark [10] stands for this setting: H69AR cells, compound alone cytotoxicity.

Chain of Receptor tyrosine-protein kinase erbB-2 (Homo sapiens) (P04626 whole entry, looked up): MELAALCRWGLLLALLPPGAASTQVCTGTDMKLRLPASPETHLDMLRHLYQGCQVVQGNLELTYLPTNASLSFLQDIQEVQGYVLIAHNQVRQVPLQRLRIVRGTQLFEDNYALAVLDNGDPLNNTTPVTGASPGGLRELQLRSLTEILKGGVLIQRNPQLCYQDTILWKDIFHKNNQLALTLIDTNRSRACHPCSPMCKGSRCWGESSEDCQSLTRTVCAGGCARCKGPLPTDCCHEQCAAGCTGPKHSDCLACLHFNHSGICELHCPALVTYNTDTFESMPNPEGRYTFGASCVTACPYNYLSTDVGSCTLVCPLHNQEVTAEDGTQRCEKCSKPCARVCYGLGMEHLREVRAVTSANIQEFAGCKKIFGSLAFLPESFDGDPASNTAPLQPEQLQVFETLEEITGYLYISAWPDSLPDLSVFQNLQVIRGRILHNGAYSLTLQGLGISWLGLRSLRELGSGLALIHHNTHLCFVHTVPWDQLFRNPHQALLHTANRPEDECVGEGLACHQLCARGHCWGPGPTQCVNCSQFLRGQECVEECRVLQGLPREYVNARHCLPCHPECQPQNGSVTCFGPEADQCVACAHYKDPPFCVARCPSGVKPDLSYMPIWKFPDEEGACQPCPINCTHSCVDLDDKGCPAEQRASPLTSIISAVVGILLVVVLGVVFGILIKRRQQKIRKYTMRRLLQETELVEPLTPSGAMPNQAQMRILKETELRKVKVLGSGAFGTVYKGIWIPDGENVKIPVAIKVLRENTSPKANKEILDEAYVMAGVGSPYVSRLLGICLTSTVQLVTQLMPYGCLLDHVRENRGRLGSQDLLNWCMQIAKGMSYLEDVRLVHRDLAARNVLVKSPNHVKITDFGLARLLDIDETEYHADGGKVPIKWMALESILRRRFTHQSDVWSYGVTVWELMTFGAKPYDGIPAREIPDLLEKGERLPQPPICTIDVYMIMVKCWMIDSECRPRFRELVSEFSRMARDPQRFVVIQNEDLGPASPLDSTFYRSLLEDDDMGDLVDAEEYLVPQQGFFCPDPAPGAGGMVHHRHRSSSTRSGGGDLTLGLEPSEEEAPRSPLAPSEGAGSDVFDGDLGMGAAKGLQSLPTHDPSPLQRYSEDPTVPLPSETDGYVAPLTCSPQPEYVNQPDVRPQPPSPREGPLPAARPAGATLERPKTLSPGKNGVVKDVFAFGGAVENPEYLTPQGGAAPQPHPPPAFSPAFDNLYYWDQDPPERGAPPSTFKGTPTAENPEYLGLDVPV

For the compound `CCCCOC(=O)CSc1nc2c(cc1C#N)C(=O)CC(C)(C)C2`, the viability (in general, a read-out of living cells in per cent, often relative to untreated cells) in experiment [1] was 87%; in experiment [3] it was 87% (inactive); in experiment [4] it was 91.2% (inactive); in experiment [5] it was 78.8% (inactive); in experiment [6] (setting [9]), 89.4%; in experiment [6] (setting [10]), 78.8%. Besides, the Her2 level in experiment [2] is 86% (inactive). Besides, the differential viability (reversal) in experiment [6] (H69AR cells + 2 uM doxorubicin) was -10.6% (inactive). Further, the figures for the inhibition in experiment [7] and in experiment [8] were -5.13% (inactive) and -2.73% (inactive), respectively.
For the compound `CCn1cc(C(=O)NCCN(C)CCc2ccccc2)c(=O)c2cc(S(=O)(=O)N(C)C)ccc21`, the viability in experiment [1] is 90%; in experiment [3], 90% (inactive); in experiment [4] it was 75.9% (inactive); in experiment [5], 81.2% (inactive); in experiment [6] (setting [9]) it was 79.8%; in experiment [6] (setting [10]), 81.2%. In addition, the Her2 level in experiment [2] was 106% (inactive). For the same compound, the differential viability (reversal) in experiment [6] (H69AR cells + 2 uM doxorubicin) is 1.48% (inactive). Moreover, the inhibition (in general, the relative decrease from the control value, in per cent) in experiment [7] is -1.73% (inactive); in experiment [8], 12.6% (inactive).
For `O=C(CSc1ncnc2ccccc12)N1CCN(c2ccccc2)CC1`, the viability in experiment [1] is 102%; in experiment [3], 102% (inactive); in experiment [4] it was 94.1% (inactive); in experiment [5], 82.7% (inactive); in experiment [6] (setting [9]), 78.1%; in experiment [6] (setting [10]), 82.7%. Also, the Her2 level in experiment [2] is 92.5% (inactive). In experiment [6] (H69AR cells + 2 uM doxorubicin), the differential viability (reversal) is 4.57% (inactive). For the same compound, the inhibition was -1.05% (inactive) in experiment [7] and -8.73% (inactive) in experiment [8].
`CC(=O)Nc1cccc(NC(=O)C2CCCN2C(=O)Nc2ccc(C)cc2)c1` (stereo not given): the viability in experiment [1] is 89%; in experiment [3] it was 89% (inactive); in experiment [4], 99.9% (inactive); in experiment [5], 100% (inactive); in experiment [6] (setting [9]), 89.7%; in experiment [6] (setting [10]) it was 100%. In experiment [2], the Her2 level was 93.5% (inactive). Further, the differential viability (reversal) in experiment [6] (H69AR cells + 2 uM doxorubicin) is 10.7% (inactive). The inhibition in experiment [7] was -0.68% (inactive); in experiment [8] it was -6.89% (inactive).
Take `CCOC(=O)C1CCN(c2c(NC3CCCCCCC3)c(=O)c2=O)CC1`: the viability in experiment [1] was 90%; in experiment [3], 90% (inactive); in experiment [4] it was 92.2% (inactive); in experiment [5], 79.7% (inactive); in experiment [6] (setting [9]), 71%; in experiment [6] (setting [10]), 79.7%. Further, in experiment [2], the Her2 level is 112% (inactive). The differential viability (reversal) in experiment [6] (H69AR cells + 2 uM doxorubicin) is 8.71% (inactive). The inhibition in experiment [7] is 0.64% (inactive); in experiment [8], 0.5% (inactive).
As for `CN1CCN(C(=O)C2(NC(=O)Nc3cccc(F)c3)CCCCC2)CC1`, the viability was 81% in experiment [1]; 81% (inactive) in experiment [3]; 97.4% (inactive) in experiment [4]; 93.9% (inactive) in experiment [5]; 103% in experiment [6] (setting [9]); 93.9% in experiment [6] (setting [10]). Further, in experiment [2], the Her2 level is 97% (inactive). In addition, the differential viability (reversal) in experiment [6] (H69AR cells + 2 uM doxorubicin) is -9.36% (inactive). In addition, the inhibition in experiment [7] is -3.65% (inactive); in experiment [8], -3.02% (inactive).
Take `COc1ccc(-c2noc(CN3C(=O)c4ccccc4C3=O)n2)cc1`: the viability is 102% in experiment [1]; 102% (inactive) in experiment [3]; 97.5% (inactive) in experiment [4]; 102% (inactive) in experiment [5]; 96.4% in experiment [6] (setting [9]); 102% in experiment [6] (setting [10]). Besides, the Her2 level in experiment [2] is 108% (inactive). In addition, the differential viability (reversal) in experiment [6] (H69AR cells + 2 uM doxorubicin) is 5.23% (inactive). For the same compound, the figures for the inhibition in experiment [7] and in experiment [8] were -0.92% (inactive) and 11.3% (inactive), respectively.
As to `CCOc1ccc2c(O)csc2c1`, the viability is 90.5% in experiment [1]; 90.5% (inactive) in experiment [3]; 96.2% (inactive) in experiment [4]; 95.9% (inactive) in experiment [5]; 93.7% in experiment [6] (setting [9]); 95.9% in experiment [6] (setting [10]). Further, the Her2 level in experiment [2] was 116% (inactive). Moreover, the differential viability (reversal) in experiment [6] (H69AR cells + 2 uM doxorubicin) is 2.28% (inactive). Besides, the inhibition is 0.13% (inactive) in experiment [7] and 2.17% (inactive) in experiment [8].
Consider `Cc1ccc(C)c2[nH]c(=O)c(CCNC(=O)c3ccc(Br)o3)cc12`, for which the viability in experiment [1] is 87%; in experiment [3], 87% (inactive); in experiment [4] it was 72.8% (inactive); in experiment [5], 89.3% (inactive); in experiment [6] (setting [9]) it was 83.4%; in experiment [6] (setting [10]), 89.3%. The Her2 level in experiment [2] is 87% (inactive). Moreover, the differential viability (reversal) in experiment [6] (H69AR cells + 2 uM doxorubicin) was 5.93% (inactive). For the same compound, the inhibition in experiment [7] is -7.81% (inactive); in experiment [8], -4.6% (inactive).
Take `COCc1nnc(NC(=O)c2ccc(NC(C)=O)cc2)s1`: the viability was 100% in experiment [1]; 100% (inactive) in experiment [3]; 86.4% (inactive) in experiment [4]; 105% (inactive) in experiment [5]; 90.2% in experiment [6] (setting [9]); 105% in experiment [6] (setting [10]). The Her2 level in experiment [2] was 102% (inactive). Further, the differential viability (reversal) in experiment [6] (H69AR cells + 2 uM doxorubicin) was 14.8% (inactive). Further, the values for the inhibition in experiment [7] and in experiment [8] were 0.13% (inactive) and -9.19% (inactive), respectively.
For `COc1cccc(-c2cc(C(=O)N3CCCc4ccccc43)no2)c1`, the viability in experiment [1] is 110%; in experiment [3] it was 110% (inactive); in experiment [4], 94.6% (inactive); in experiment [5] it was 92.4% (inactive); in experiment [6] (setting [9]), 87.4%; in experiment [6] (setting [10]), 92.4%. In addition, the Her2 level in experiment [2] was 89.5% (inactive). Further, the differential viability (reversal) in experiment [6] (H69AR cells + 2 uM doxorubicin) is 5.08% (inactive). The inhibition is -6.49% (inactive) in experiment [7] and -0.83% (inactive) in experiment [8].
As for `Cc1cccc(N(C)C(=O)c2coc(=O)c3ccccc23)c1`, the viability in experiment [1] was 85%; in experiment [3], 85% (inactive); in experiment [4], 82.9% (inactive); in experiment [5] it was 85.8% (inactive); in experiment [6] (setting [9]) it was 88.7%; in experiment [6] (setting [10]) it was 85.8%. Also, the Her2 level in experiment [2] is 81% (inactive). The differential viability (reversal) in experiment [6] (H69AR cells + 2 uM doxorubicin) is -2.86% (inactive). The inhibition in experiment [7] was -3.16% (inactive); in experiment [8] it was -1.64% (inactive).
Turning to `CC(C)(C)c1nc(CN2CCOCC2)ccc1O`, the viability is 109% in experiment [1]; 109% (inactive) in experiment [3]; 106% (inactive) in experiment [4]; 101% (inactive) in experiment [5]; 96.6% in experiment [6] (setting [9]); 101% in experiment [6] (setting [10]). Besides, the Her2 level in experiment [2] was 96.5% (inactive). Besides, the differential viability (reversal) in experiment [6] (H69AR cells + 2 uM doxorubicin) is 4.21% (inactive). In addition, the results for the inhibition in experiment [7] and in experiment [8] were -7.03% (inactive) and -0.82% (inactive), respectively.
`COc1ccccc1N(C)S(=O)(=O)c1ccc(C(=O)NC2=NCCS2)cc1`: the viability in experiment [1] is 104%; in experiment [3], 104% (inactive); in experiment [4], 85.8% (inactive); in experiment [5] it was 96.2% (inactive); in experiment [6] (setting [9]), 99.5%; in experiment [6] (setting [10]), 96.2%. For the same compound, in experiment [2], the Her2 level is 95% (inactive). In experiment [6] (H69AR cells + 2 uM doxorubicin), the differential viability (reversal) was -3.23% (inactive). The inhibition was 0% (inactive) in experiment [7] and -5.4% (inactive) in experiment [8].
For the compound `Nc1nonc1-c1noc(-c2ccccc2Br)n1`, the viability in experiment [1] is 112%; in experiment [3], 112% (inactive); in experiment [4] it was 54.7% (inactive); in experiment [5] it was 95.1% (inactive); in experiment [6] (setting [9]), 92%; in experiment [6] (setting [10]), 95.1%. The Her2 level in experiment [2] was 76.5% (inactive). For the same compound, the differential viability (reversal) in experiment [6] (H69AR cells + 2 uM doxorubicin) was 3.17% (inactive). The inhibition was -6.62% (inactive) in experiment [7] and 5.67% (inactive) in experiment [8].
